APJ ag: APJ receptor agonism. CHO-K1 APJ PathHunter beta-arrestin, luminescence; 0% DMSO wells, 100% apelin. P35414. hit rate 0.11% among 330,000. activation, % at 20 µM;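 active means activation more than six SD over the plate average, tested at 20 µM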;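 further: 0% = DMSO alone and 100% = apelin-13 at 10 nM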
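Assay system – PathHunter CHO-K1 APJ (AGTRL-1) beta-arrestin reporter cells · Compound – one dose, 20 µM compound, 1% DMSO · Timing – compound 90 min 25 °C, reagent 1 h · Measured by – luminescence from split beta-galactosidase complementation, Galacton Star/Emerald II substrate · Measure – beta-arrestin recruitment to APJ as agonist activity, luminescent signal · Benchmarks – DMSO vs Apelin-13 10 nM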
CXCR6 inh: inhibitors of human CXCR6 receptor | inhibition, % at 20 µM | hit rate 0.36% among 360,000 | O00574 | CHO-K1 PathHunter CXCR6 beta-arrestin, luminescence; in the data active means inhibition above about 34%, passing the limit was not always enough;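 further: antagonist mode with CXCL16 agonist at 10 nM final; 0% = 10 nM CXCL16 with DMSO and 100% = unstimulated wells without agonist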
CCR6 antag: CCR6 (human) receptor antagonism | CHO-K1 CCR6 PathHunter beta-arrestin, luminescence, CCL20-stimulated | inhibition, % at 20 µM | hit rate 0.49% among 340,000 | AID 493098;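 active means compounds whose inhibition of the agonist-driven luminescence signal at 20 µM reaches about 50%, limit read from the data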;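 further: cells stimulated with CCL20 at 14 nM final; plate controls were DMSO with CCL20 for no effect and DMSO without agonist for full effect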
APJ antag: blocks the human apelin receptor APJ; P35414; CHO-K1 APJ beta-arrestin complementation, luminescence; inhibition, % at 20 µM; hit rate 0.32% among 330,000; AID 2521;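 active means inhibition above about 40% at 20 µM, limit read from the data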;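 further: cells challenged with 10 nM apelin-13 agonist together with compound; plate controls were apelin-13 plus DMSO wells for no effect and DMSO wells lacking apelin-13 for full effect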
EBI2 antag: antagonists of human EBI2 receptor | P32249 | EBI2 beta-arrestin recruitment, luminescence, 7a,25-OHC stimulated | inhibition, % at 5 µM | hit rate 0.81% among 360,000; in the data active means inhibition above about 38%;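 further: enzyme fragment complementation signal reports receptor beta-arrestin coupling in cells; 0% = agonist plus DMSO wells and 100% = wells without agonist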
Target sequence (P32249 whole entry, looked up, the tested form may be a part): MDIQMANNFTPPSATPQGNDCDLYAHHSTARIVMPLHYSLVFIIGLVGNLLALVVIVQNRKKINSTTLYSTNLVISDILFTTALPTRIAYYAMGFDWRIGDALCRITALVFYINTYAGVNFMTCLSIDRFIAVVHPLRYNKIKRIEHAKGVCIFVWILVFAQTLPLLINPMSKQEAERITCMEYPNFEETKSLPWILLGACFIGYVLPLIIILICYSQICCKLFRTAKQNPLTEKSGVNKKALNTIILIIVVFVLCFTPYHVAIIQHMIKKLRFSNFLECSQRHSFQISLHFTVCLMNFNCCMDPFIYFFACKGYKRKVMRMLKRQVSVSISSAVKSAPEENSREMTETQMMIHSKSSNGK
* hit, by the source's call; / = no result given. Hits are enriched below; roughly 1.5% of the tested compounds scored in any of these assays.

SMILES | APJ ag | CXCR6 inh | CCR6 antag | APJ antag | EBI2 antag
O=[N+]([O-])c1cc(O)c2ncccc2c1 | 3 | / | 54* | -58 | /
COc1ccc(CCNC(=O)c2cc(-c3ccccc3)c(N3CCOCC3)s2)c(OC)c1OC | 4 | 12 | 5 | -19 | 1
NC(=O)c1ccc[n+](CC(=O)c2ccc(F)cc2)c1 | -3 | 1 | 1 | 6 | -1
CCN(CC)S(=O)(=O)c1ccc(N2CCCC2)c(NC(=O)Cc2ccc(OC)cc2)c1 | -2 | -2 | 5 | 9 | 0
Cc1ccc(Nc2nc(-c3c(C)nc4ccccn34)cs2)cc1 | -1 | -8 | -12 | 0 | 65*
COc1cc(C)nc(-c2csc(C)n2)n1 | 1 | 1 | -11 | -10 | -1
Cc1[nH]n(-c2ccccc2)c(=O)c1/C=N/N1C(=O)c2ccc3c4c(ccc(c24)C1=O)CC3 | 3 | 38* | / | -12 | 2
O=C(COC(=O)CCc1ccc(S(=O)(=O)N2CCOCC2)cc1)NCc1ccccc1 | -2 | 4 | -3 | 17 | -4
Cc1ccc(NC2=C/C(=N/S(=O)(=O)c3cccs3)c3ccccc3C2=O)cc1 | 1 | 33 | 59* | 27 | 32
COc1ccc([N+](=O)[O-])c(S(=O)(=O)c2ccccc2)n1 | -6 | 59* | 65* | 34 | -4
COc1cc(C(=O)c2cc3c(cc2C)OCO3)cc(OC)c1OC | / | -4 | / | / | -6
CC(=O)Nc1ccc(S(=O)(=O)Oc2ccc3c(c2)C(C)=CC(C)(C)N3)cc1 | 5 | / | / | -36 | /
O=C(CCCOc1ccccc1)N1CCN(S(=O)(=O)c2cccs2)CC1 | -3 | 4 | 8 | 17 | 29
O=c1[nH]c(CN2CCN(C/C=C/c3ccccc3)CC2)nc2ccccc12 | 3 | -1 | 13 | 10 | 21
COc1ccc(N=C2S/C(=C\c3ccc(N4CCOCC4)o3)C(=O)N2CCc2c[nH]c3ccccc23)cc1 | 1 | 12 | / | 10 | 81*
CN1CCC(N(C)S(=O)(=O)c2ccc(NC(=O)COc3ccc(F)cc3)cc2)CC1 | -1 | -2 | 4 | -5 | -4
CCC(O)(CC)C(=O)N/N=C/c1cc(Br)cc(Br)c1O | -8 | 14 | 23 | 8 | 64*
COc1ccc(CNC(=O)CC2C[C@H](C(=O)N3CCOCC3)[C@@]3(CCC4CCCC4)c4[nH]c5ccccc5c4CCN3C2=O)cc1OC (stereo partly specified) | -3 | 4 | 21 | 15 | 3
NC(N)=N/N=C(\N=Nc1ccccc1)c1ccc(Cl)cc1 | / | 12 | 63* | / | 2
O=C(NCc1cccnc1)/C(=C/c1ccc(-c2cccc(C(F)(F)F)c2)o1)NC(=O)c1ccccc1 | 0 | -4 | -4 | -2 | -10
Cc1ccc(C)c2sc(NC(=O)c3nc4ccccc4s3)nc12 | -3 | 38 | 51* | 16 | 2
CCOc1cc(/C=C2\C(=O)ON=C2C)ccc1OCc1ccccc1 | 9.7* | -33 | -19 | -20 | 6
O=C1c2ccccc2-c2onc3ccc(Oc4ccccc4)c1c23 | 16 | 41* | 42 | -6 | -17
COc1ccc(/C=C/C2=NNC(=O)CC2)cc1 | -2 | 3 | 77* | -31 | 4
c1ccc(/N=C2\N=C(Nc3ccccn3)c3ccccc32)nc1 | -4 | 31 | 56* | 24 | -9
SMILES | APJ ag | CXCR6 inh | CCR6 antag | APJ antag | EBI2 antag
COc1ccccc1C(=O)NNC(=S)NC(=O)c1cc(OC)c(OC)c(OC)c1 | -5 | 32 | 58* | 26 | 4
Fc1cccc(Cc2c(-c3ccccc3)nc3c4ccccc4ccn23)c1 | / | 10 | / | / | 5
CN(C)S(=O)(=O)c1cccc(C(=O)Nc2ccc3c(c2)CCC3)c1 | 0 | 0 | -2 | 17 | 6
CC(=O)Nc1ccc(S(=O)(=O)N(Cc2ccccc2)C(C)C)cc1 | 3 | -7 | 2 | -2 | 11
CCOC(=O)C1CCN(Cc2ccc(O)c3ncccc23)CC1 | -4 | 32 | 35 | 14 | 45*
COc1ccccc1N1CCN(Cc2ccc(O)c3ncccc23)CC1 | -9 | 27 | 30 | 22 | 73*
COc1cc(CN(C(=O)c2cccs2)C2CCS(=O)(=O)C2)cc(OC)c1OC (stereo unspecified) | -5 | 3 | -3 | -4 | 5
O=C(NC(=S)N1CCN(c2ccc(Cl)cc2[N+](=O)[O-])CC1)c1cccs1 | / | 43* | / | / | -5
Cc1cc(C)c2c(=O)n3c(nc2c1)C(Cc1ccccc1)NC(=O)c1cccnc1-3 (stereo unspecified) | / | 2 | / | / | 20
CC12CCC(=O)N1C(C(=O)Nc1cc(S(=O)(=O)N3CCCCCC3)ccc1OCC(F)(F)F)CS2 (stereo unspecified) | -8 | 1 | 10 | 9 | 9
C=C(C)[C@@H]1CC[C@]2(C(=O)O)CC[C@]3(C)[C@H](CC[C@@H]4[C@@]5(C)CC[C@H](O)C(C)(C)[C@@H]5CC[C@]43C)[C@@H]12 | 3 | 1 | -11 | 4 | -3
Cc1cccc2cc(C#N)c(SCC(=O)N3CC(=O)Nc4ccccc43)nc12 | 4 | 1 | 13 | 7 | 57*
CCC(=O)NC1=C(Cl)C(=O)C(NC(=O)CC)=C(Cl)C1=O | 6 | 84* | / | -26 | -16
O=C(NC(=S)N1CCN(c2nc(-c3ccccc3)cs2)CC1)c1cncc(Br)c1 | -4 | 38 | 57* | 7 | 14
COc1ccc(C(=O)NNC(=O)CSc2nnc(C(C)C)n2C)cc1 | -2 | 2 | -6 | -4 | 1
CCn1cc(S(=O)(=O)c2ccc(C)cc2)c(=O)c2cc(OC)ccc21 | -5 | 0 | 11 | -11 | 6
C[C@H](CO)N1C[C@H](C)[C@@H](CN(C)Cc2ccccn2)Oc2ncc(-c3ccccc3)cc2C1=O | / | 2 | / | / | -7
CNC[C@@H](Cc1ccccc1)NC[C@@H](CC1CCCCC1)NCCCc1ccccc1 | 9 | -4 | 41 | 32 | -27
COc1ccc(N2CSC3=C(C#N)C(c4cc(OC)ccc4OC)CC(=O)N3C2)c(OC)c1 (stereo unspecified) | 20 | -12 | 14 | -15 | -3
C#CCOCCOCCOCCNc1nc(N2CCN(C(=O)CCCCCCCCCCNC(=O)[C@H]([C@@H](C)CC)n3cc(CCCCCN)nn3)CC2)nc(N2CCN(C(=O)CCCCCCCCCCNC(=O)[C@@H]([C@H](C)CC)n3cc(CCCCCN)nn3)CC2)n1 | 55* | / | / | 22 | /
CC(C)(C)C(=O)NC(=S)NNC(=O)C(c1ccccc1)c1ccccc1 | -5 | 72* | 79* | 23 | -1
CNc1c(C(=O)O)ccc2c1C(=O)c1ccccc1C2=O | -2 | 34 | 53* | -5 | -3
Cc1ccc(/C(CSc2nccn2-c2ncc(C(F)(F)F)cc2Cl)=N\O)cc1 | -4 | -4 | -8 | 17 | 12
COC(=O)C1=C(C(=O)OC)SC(=C2C(=S)C(C)(C)N(C(=O)C3CC3)c3ccccc32)S1 | -12 | 34 | 52* | 38 | 28

Source: PubChem BioAssay (Sanford-Burnham Center for Chemical Genomics)
